The source made the active and inactive calls. No cut-off for these calls is given here.

The test system of assay [1] is RAW264.7. The experiment in a line: Antiinflammatory activity in LPS-stimulated mouse RAW264.7 cells assessed as iNOS protein expression at 10 uM after 16 hrs by immunoblot analysis relative to control. The note with it: RAW264.7, 16 h. A general note: A western blot detects proteins with antibodies after separation by electrophoresis.
The test system of assay [2] is RAW264.7. The assay is described as follows: Antiinflammatory activity in LPS-stimulated mouse RAW264.7 cells assessed as COX2 protein expression at 10 uM after 16 hrs by immunoblot analysis relative to control. The note with it: RAW264.7, 16 h.
Assay [3] has as its system RAW264.7. The experiment in a line: Antiinflammatory activity in LPS-stimulated mouse RAW264.7 cells assessed as inhibition of COX2 protein expression at 10 uM after 16 hrs by immunoblot analysis relative to control. The assay is classed as functional. The method in brief:
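RAW 264.7 macrophages (ATCC TIB-71) stimulated with E. coli LPS (0.01 μg/mL) for 16 h with or without compound. Cells washed in ice-cold PBS, lysed, and spun at 20,000g for 30 min at 4 °C. Equal protein loaded for SDS-PAGE and transferred to PVDF. Blots probed 180 min with anti-iNOS or anti-COX-2 (1:1000) and detected by ECL. Levels expressed relative to LPS-only cells. CAPE 10 µM used as reference.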

Assay [4] has as its system Salmonella enterica subsp. enterica. The experiment in a line: Antibacterial activity against Salmonella enteritidis ATCC 13076 up to 100 ug/disk after 24 hrs by agar well diffusion method. The assay is classed as functional, organism-based. The conditions noted are these: Salmonella enterica subsp. enterica serovar Enteritidis, in the assay text read “paper disk diffusion method” for “agar well diffusion method”. The method in brief: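 S. enteritidis ATCC13076 grown in LB broth 24 h at 37 °C. Broth culture (0.3 mL) mixed into 0.7% LB soft agar and layered over 1.5% LB hard agar. Compound applied to 8 mm paper disks at 2 μg/μL, tested up to 100 μg/disk. Ampicillin (5 μg/μL) and solvent served as controls. Plates incubated 24 h at 37 °C.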

For the next assay, the system named is Human betaherpesvirus 5. The assay is described as follows: Inhibition of HCMV UL76 encoded endonuclease expressed in Escherichia coli BL21 (DE3)-RIL assessed as inhibition of supercoiled double stranded phi X 174 bacteriophage DNA cleavage after 1 hr by agarose gel electrophoresis. The method in brief:
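Calmodulin-tagged HCMV UL76 endonuclease purified from E. coli BL21-codon DE3-RIL carrying pCBP-UL76. Serially diluted compound incubated with 1 µg CsCl-purified supercoiled dsDNA φX174, reaction buffer and enzyme at 37 °C for 1 h. Products resolved on 1% agarose gel. IC50 is the concentration giving 50% inhibition of substrate cleavage.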

In the case of `O=C(/C=C/c1ccc(O)c(O)c1)OCCc1ccccc1` [CAFFEIC ACID PHENETHYL ESTER], the iNOS protein level (% of LPS control) at 10 µM in the assay on RAW264.7 [1] worked out at 1.5%. Moreover, the COX-2 protein level (% of LPS control) at 10 µM in the assay on RAW264.7 [2] worked out at 70.2%.

In the case of `C=C1C(=O)O[C@H]2C/C(C)=C/CC/C(C)=C/CC[C@@]3(CO)O[C@@H]3C[C@H]12` [SINULAROLIDE D], the inhibition entry (in the assay on RAW264.7 [3]; in assay [4]; with Human betaherpesvirus 5) was “inactive” in each case. Moreover, the iNOS protein level (% of LPS control) at 10 µM with RAW264.7 [1] worked out at 2.2%.

Turning to `C=C1C(=O)O[C@H]2C/C(C)=C/CC/C(C)=C/CC[C@](O)(COC(C)=O)[C@@H](O)C[C@H]12` [DURUMOLIDE F], the iNOS protein level (% of LPS control) at 10 µM with RAW264.7 [1] was found to be 0.8%. Besides, the inhibition entry (in assay [4]; in the assay on Human betaherpesvirus 5) was “inactive” in each case. For the same molecule, the COX-2 protein level (% of LPS control) at 10 µM in the assay on RAW264.7 [2] is 47.8%.

With `C=C1C(=O)O[C@@H]2[C@@H]1C[C@H]1O[C@]1(COC(C)=O)CC/C=C(\C)[C@@H](O)C/C=C(\C)[C@H]2OC(C)=O` (relative stereo) [DURUMOLIDE I], the inhibition entry (in the assay on RAW264.7 [3]; in assay [4]; with Human betaherpesvirus 5) was “inactive” each time. Moreover, the iNOS protein level (% of LPS control) at 10 µM with RAW264.7 [1] was found to be 6.2%.

Consider `C=C1C(=O)O[C@@H]2[C@@H]1C[C@H](OC(C)=O)[C@@](O)(COC(C)=O)CC/C=C(\C)CC/C=C(\C)[C@H]2OC(C)=O` (relative stereo) [DURUMOLIDE H], for which the outcome with RAW264.7 [3] was inactive. For the same molecule, the iNOS protein level (% of LPS control) at 10 µM in the assay with RAW264.7 [1] amounted to 22.6%. Besides, the inhibition result (in assay [4]; in the assay with Human betaherpesvirus 5) was “inactive” throughout.

Regarding `C=C1C(=O)O[C@H]2C(=O)/C(C)=C/CC/C(C)=C/CC[C@@]3(C=O)O[C@@H]3C[C@H]12` (relative stereo) [DURUMOLIDE L], the inhibition result (in the assay with RAW264.7 [3]; in assay [4]; in the assay on Human betaherpesvirus 5) was “inactive” throughout. The iNOS protein level (% of LPS control) at 10 µM in the assay on RAW264.7 [1] worked out at 1.2%.

Regarding `C=C1C(=O)O[C@H]2C(=O)/C(C)=C/CC/C(C)=C/CC[C@@]3(CO)O[C@@H]3C[C@H]12` (relative stereo) [DURUMOLIDE K], in the assay with RAW264.7 [1], the iNOS protein level (% of LPS control) at 10 µM stood at 5.7%. Moreover, the inhibition result (in assay [4]; in the assay on Human betaherpesvirus 5) was “inactive” throughout. Besides, the COX-2 protein level (% of LPS control) at 10 µM with RAW264.7 [2] stood at 71.6%.

`C=C1C(=O)O[C@@H]2[C@@H]1C[C@H]1O[C@]1(C)CC/C=C(\C)CC/C=C(\C)[C@H]2O` [DURUMOLIDE J]: the inhibition result (in the assay on RAW264.7 [3]; in assay [4]; in the assay with Human betaherpesvirus 5) was “inactive” throughout. In addition, the iNOS protein level (% of LPS control) at 10 µM in the assay with RAW264.7 [1] turned out to be 0.1%.

As for `C=C1C(=O)O[C@@H]2[C@@H]1C[C@H](OC(C)=O)[C@@](O)(COC(C)=O)CC/C=C(\C)CC/C=C(\C)[C@H]2O` (relative stereo) [DURUMOLIDE G], the inhibition entry (with RAW264.7 [3]; in assay [4]; in the assay with Human betaherpesvirus 5) was “inactive” throughout. In the assay on RAW264.7 [1], the iNOS protein level (% of LPS control) at 10 µM turned out to be 7.3%.
